pIC50: −log10 of the molar value. “And” between values parts separate entries of the source, which are not always exact repeats. Equal entries are not always repeated.
Assays:
[1] = target: T1, E-selectin (Homo sapiens) (UniProt P16581); assay: Ratio of IC50 of compound to IC50 of sLex; type: functional
T1 sequence (whole entry): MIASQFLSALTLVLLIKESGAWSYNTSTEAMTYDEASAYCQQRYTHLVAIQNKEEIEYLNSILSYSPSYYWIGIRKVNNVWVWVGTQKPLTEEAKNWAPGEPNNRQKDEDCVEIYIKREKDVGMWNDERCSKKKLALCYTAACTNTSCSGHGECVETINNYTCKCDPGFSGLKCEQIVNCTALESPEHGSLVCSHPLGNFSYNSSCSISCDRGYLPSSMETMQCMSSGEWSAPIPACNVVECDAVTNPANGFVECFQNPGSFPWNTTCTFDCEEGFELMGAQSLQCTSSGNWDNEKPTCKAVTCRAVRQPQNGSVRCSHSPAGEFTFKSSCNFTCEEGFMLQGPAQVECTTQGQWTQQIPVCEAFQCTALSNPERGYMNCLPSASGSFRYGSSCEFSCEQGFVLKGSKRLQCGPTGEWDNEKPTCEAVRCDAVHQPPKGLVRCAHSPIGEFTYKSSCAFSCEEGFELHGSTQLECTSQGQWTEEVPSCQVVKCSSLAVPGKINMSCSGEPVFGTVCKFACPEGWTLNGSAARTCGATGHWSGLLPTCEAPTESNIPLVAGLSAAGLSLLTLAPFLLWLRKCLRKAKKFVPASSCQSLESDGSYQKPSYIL
In short: (§1)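 Cell-free competitive binding assay in which immobilized E-selectin is incubated with a multivalent polylysine/sialyl Lewis^a conjugate and then treated with test compounds. The sLe^x tetrasaccharide is run as a reference on every plate. Relative IC50 is IC50(test)/IC50(sLe^x) from the same plate. Data come from three separate assays.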

E-selectin [2] = target: T2, E-selectin (Homo sapiens, UniProt P16581); assay: In vitro inhibitory activity against Selectin E; in short: as §1
T2 sequence (P16581 whole entry): T1 sequence (whole entry)

Mus musculus = species on record: Mus musculus; assay: Inhibitory effect in a thioglycollate induced peritonitis model of acute inflammation in mice; type: functional
E-selectin [3] = target: T2, E-selectin; assay: In vitro inhibitory activity against Selectin E measured by sLex(static cell free ligand binding assay); in short: as §1

Row | Relative IC50 [1] | pIC50 (E-selectin [2]) | pIC50 (E-selectin [3]) | Structure (SMILES) | ED50 (Mus musculus) [mg/kg]
1 | 0.031 [middle of 4 runs] | 4.48 and 4.62 and 4.29 and 4.44 | – | C[C@@H]1O[C@@H](O[C@@H]2[C@H](CO)OCC[C@H]2O[C@@H]2O[C@@H](CO)[C@H](O)C(O[C@@H](CC3CCCCC3)C(=O)[O-])[C@@H]2O)[C@@H](O)[C@@H](O)[C@@H]1O.[Na+] (some centres undefined) | 15
2 | – | – | 2.93 and 3.05 and 2.88 and 2.95 | COC(=O)CCCCCCCCO[C@@H]1C[C@@H](CO)[C@@H](O[C@@H]2O[C@@H](O)[C@H](O)[C@H](O[C@]3(C(=O)O)C[C@@H](O)[C@@H](NC(C)=O)[C@H]([C@H](O)[C@H](O)CO)O3)[C@@H]2O)[C@H](O[C@@H]2O[C@@H](C)[C@@H](O)[C@H](O)[C@@H]2O)[C@@H]1NC(C)=O | –
